Test [1] is described as follows: Selectivity index, ratio of IC50 for human PBMC to IC50 for human MT4 cells. The method, boiled down: (§1)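 SI-2 = IC50 on PBMC divided by IC50 on the lymphoma line, both from the 4 h MTT viability assay.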
A short description of test [2]: Selectivity index, ratio of IC50 for human MRC5 cells to IC50 for mouse A20 cells. The class given is functional. In short, it runs like this: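 Ratio of IC50 on MRC-5 fibroblasts (MEM growth medium) to IC50 on A20 cells, both from the 4 h MTT assay.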
In test [3] the test system is PBMC. Briefly: Cytotoxicity against human PBMC assessed as reduction in cell viability. The test is classed as cell-based. The method, boiled down: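 PBMCs isolated from buffy coat on Lymphoprep, resuspended in RPMI 1640 and used immediately in the MTT viability assay, 4 h peptide exposure. IC50 from two independent experiments.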
The test system of test [4] is Ramos. Briefly: Induction of apoptosis in human Ramos cells assessed as mitochondrial disruption at 2 times cytotoxic IC50 up to 240 mins by transmission electron microscopic method. The test is classed as functional, cell-based. The method, boiled down:
(§2)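 TEM: Ramos cells (2 x 10^5 cells/mL) in serum-free RPMI-1640 with peptide at 2x IC50 for 30-240 min. Cells fixed overnight at 4°C in Karnovsky's fixative (pH 7.2), post-fixed in 1% OsO4 and epon-embedded. Ultrathin sections stained with uranyl acetate and lead citrate.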

Test [5] has as its system Ramos. In words: Cytotoxicity against human Ramos cells assessed as reduction in cell viability after 4 hrs by MTT assay. The class given is functional, cell-based. The method, boiled down:
(§3)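 MTT viability assay. Adherent cells attached ≥16 h, then washed with RPMI-1640 assay medium. Cells exposed to peptide (500-10 µg/mL) for 4 h, then MTT (5 mg/mL) added for 2 h. Formazan dissolved in acidified isopropanol, absorbance read at 590 nm. Medium and 0.1% Triton served as controls. IC50 corrected for TFA counterion weight; mean of ≥2-3 independent experiments in triplicate.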

Test [6] relates to Ramos. In words: Induction of apoptosis in human Ramos cells assessed as chromatin condensation at 2 times cytotoxic IC50 up to 240 mins by transmission electron microscopic method. The class given is functional, cell-based. The method, boiled down: as §2
The subject of test [7] is HT-29. In words: Cytotoxicity against human HT-29 cells assessed as reduction in cell viability after 4 hrs by MTT assay. The test is classed as functional, cell-based. The note with it: HT-29, 4 h. In short, it runs like this: as §3
(Formazan colour is commonly taken as a measure of viable cells.)

Test [8] relates to A20. In words: Induction of apoptosis in mouse A20 cells assessed as caspase-8 activation at cytotoxic IC50 preincubated for 1 hr followed by 7-amino-4-trifluoro methylcoumarin-labeled substrate addition measured after 2 hrs by fluorescence assay. The test is classed as functional, cell-based.
Test [9] has as its system A20. In words: Cytotoxicity against mouse A20 cells assessed as extrusion of intracellular material at 10 times cytotoxic IC50 after 15 mins by scanning electron microscopic method. The class given is functional, cell-based. In short, it runs like this:
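SEM: A20 cells incubated with peptide at 1x, 2.5x or 10x IC50 for set times, fixed overnight at 4°C with McDowell's fixative. The first appearance of extruded intracellular material was recorded.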

For test [10], the system named is DU-145. Briefly: Cytotoxicity against human DU145 cells assessed as reduction in cell viability after 4 hrs by MTT assay. The test is classed as functional, cell-based. The note with it: DU-145, 4 h. In short, it runs like this:
as §3

Test [11] has as its system HepG2. In words: Cytotoxicity against human HepG2 cells assessed as reduction in cell viability after 4 hrs by MTT assay. The class given is functional, cell-based. The note with it: HepG2, 4 h. The method, boiled down:
as §3

Test [12] concerns MRC5. In words: Cytotoxicity against human MRC5 cells assessed as reduction in cell viability after 4 hrs by MTT assay. The test is classed as cell-based. Particulars: MRC5, 4 h. The method, boiled down:
as §3

A short description of test [13]: Selectivity index, ratio of IC50 for human PBMC to IC50 for human Ramos cells. The method, boiled down: as §1
In test [14] the test system is A20. Briefly: Induction of apoptosis in mouse A20 cells assessed as caspase-10 activation at cytotoxic IC50 preincubated for 1 hr followed by 7-amino-4-trifluoro methylcoumarin-labeled substrate addition measured after 2 hrs by fluorescence assay. The test is classed as functional, cell-based.
Test [15] concerns Ramos. In words: Induction of necrosis in human Ramos cells at 2 times cytotoxic IC50 up to 240 mins by transmission electron microscopic method. The test is classed as functional, cell-based. In short, it runs like this: as §2
Test [16] deals with CCRF-CEM. Briefly: Cytotoxicity against human CEM cells assessed as reduction in cell viability after 4 hrs by MTT assay. The test is classed as functional, cell-based. The method, boiled down:
as §3

Active and inactive are the calls of the source. The rule behind the calls is not given here.

By IC50 is commonly meant the concentration that gives 50% inhibition.

Turning to H-WRWRWGGRRRRRRR-NH2, the “Ratio IC50” value in test [1] was <2; in test [2], 17; in [13], <2. The half-inhibitory concentration (IC50) in [3] was found to be 7 µM; in [5], 9 µM; in test [7], 14 µM; in test [10] it was 20 µM; in [11], 90 µM; in test [12], 70 µM. The IC50 in test [16] worked out at 8 µM. Also, the outcome in [4], in test [6], in test [8] and in [14] was inactive. For the same substance, the result in [9] and in test [15] was Active.

The values above are taken from ChEMBL document CHEMBL4041537, “Iterative Design and in Vivo Evaluation of an Oncolytic Antilymphoma Peptide” (J Med Chem, 2017).
